Compound activity from PubChem.
This is a sample that favours compounds with a hit; in the whole collection about 2.1% have one here.
CXCR6 block – blocks human CXCR6 beta-arrestin recruitment; O00574; CHO-K1 PathHunter CXCR6 beta-arrestin, luminescence; inhibition, % at 20 µM; 0.36% of 360,000 active; in the data active = inhibition above about 34%, passing the limit was not always enough;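 note: antagonist mode with CXCL16 agonist at 10 nM final; 0% = 10 nM CXCL16 with DMSO and 100% = unstimulated wells without agonist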
APJ agonist – APJ receptor agonism | CHO-K1 APJ PathHunter beta-arrestin, luminescence; 0% DMSO wells, 100% apelin | activation, % at 20 µM | 0.11% of 330,000 active | P35414;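 active = activation more than six SD over the plate average, tested at 20 µM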;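 note: 0% = DMSO alone and 100% = apelin-13 at 10 nM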
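Material: CHO-K1 APJ beta-arrestin complementation cell line; Input: cell density 1000 per well; Incubation: compound stimulation 90 min at 25 °C, detection 60 min; Signal: luminescence from split beta-galactosidase complementation, Galacton Star/Emerald II substrate; Controls: DMSO-only wells as negative, 10 nM Apelin-13 as positive control.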
EBI2 antag – EBI2 (human) antagonism. EBI2 beta-arrestin recruitment, luminescence, 7a,25-OHC stimulated. inhibition, % at 5 µM. AID 651636. 0.81% of 360,000 active. P32249; in the data active = inhibition above about 38%;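 note: enzyme fragment complementation signal reports receptor beta-arrestin coupling in cells; 0% = agonist plus DMSO wells and 100% = wells without agonist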
APJ antagonist – blocks the human apelin receptor APJ. P35414. CHO-K1 APJ beta-arrestin complementation, luminescence. inhibition, % at 20 µM. 0.32% of 330,000 active. AID 2521;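 active = inhibition above about 40% at 20 µM, limit read from the data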;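 note: cells challenged with 10 nM apelin-13 agonist together with compound; plate controls were apelin-13 plus DMSO wells for no effect and DMSO wells lacking apelin-13 for full effect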
CCR6 antag – CCR6 (human) receptor antagonism | P51684 | CHO-K1 CCR6 PathHunter beta-arrestin, luminescence, CCL20-stimulated | inhibition, % at 20 µM | 0.49% of 340,000 active | AID 493098;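 active = compounds whose inhibition of the agonist-driven luminescence signal at 20 µM reaches about 50%, limit read from the data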;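 note: cells stimulated with CCL20 at 14 nM final; plate controls were DMSO with CCL20 for no effect and DMSO without agonist for full effect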
HTR2A ag – activates the mouse 5-HT2A serotonin receptor; CHO-K1 mHTR2A beta-arrestin complementation, luminescence; percent of 30 µM serotonin response; activation, % at 7.6 µM; 0.66% of 360,000 active; AID 624169;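 active = activation above a run cutoff, the mean activation of all tested compounds plus 3 SD, cut at about 14% in these data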;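 note: 0% = plate median of compound wells and 100% = 30 µM serotonin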
Target sequence (P35363 whole entry, looked up): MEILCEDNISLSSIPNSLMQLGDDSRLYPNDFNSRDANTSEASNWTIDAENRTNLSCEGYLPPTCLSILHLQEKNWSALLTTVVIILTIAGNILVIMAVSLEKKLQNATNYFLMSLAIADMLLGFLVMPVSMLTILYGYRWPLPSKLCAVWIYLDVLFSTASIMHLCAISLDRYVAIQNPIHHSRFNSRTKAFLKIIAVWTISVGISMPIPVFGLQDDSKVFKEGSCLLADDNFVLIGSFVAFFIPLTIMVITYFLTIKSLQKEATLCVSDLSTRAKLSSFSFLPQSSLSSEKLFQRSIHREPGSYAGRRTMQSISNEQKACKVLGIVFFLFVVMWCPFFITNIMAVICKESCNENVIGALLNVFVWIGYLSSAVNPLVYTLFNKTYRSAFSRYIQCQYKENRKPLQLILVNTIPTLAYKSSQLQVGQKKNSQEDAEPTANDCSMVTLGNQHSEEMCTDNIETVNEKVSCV
* hit, by the source's call; x = not tested or not shown.

SMILES	CXCR6 block	APJ agonist	EBI2 antag	APJ antagonist	CCR6 antag	HTR2A ag
CC(=O)Oc1ccc(N2C(=O)c3cccc4c([N+](=O)[O-])ccc(c34)C2=O)cc1	16	-1	38	34	65*	-2
Cc1ccccc1-c1ccc(Nc2ccc(N3CCOCC3)cc2)nn1	3	2	71*	4	-12	-5
O=[N+]([O-])c1cc(Br)cc(/C=N/n2cnnc2)c1O	23	-4	-3	18	46	1
O=C(NC(c1ccccc1)c1ccc2ccccc2n1)C1CCN(CCOc2ccc(Cl)cc2Cl)CC1 (stereo not drawn)	10	x	40	x	x	0
N#Cc1cc(Sc2ccccn2)c(Sc2ccccn2)cc1C#N	5	-2	23	2	15	3
CN(CC(=O)Nc1cccc(F)c1)C(=O)c1ccc(COc2ccccc2)o1	-6	4	18	7	-6	5
COc1ccc(C(=O)/C=C/C(=O)N(Cc2ccccc2OC)C(C(=O)NC2CCCCC2)c2ccncc2)c(O)c1 (stereo not drawn)	1	-5	6	6	14	-2
O=C(NC(=S)N1CCN(c2ccc(Cl)cc2[N+](=O)[O-])CC1)c1cccs1	43*	x	-5	x	x	-8
O=C1N[C@@H](Cc2ccccc2)COC(=O)[C@H](Cc2ccc(F)cc2)CC/C=C/C[C@@H]1CC(=O)N(CCO)Cc1ccccc1	38	-4	41	18	23	-7
O=C(OCn1ncc(Br)c(Br)c1=O)c1ccccc1Cl	49*	0	47*	28	43	-8
Cc1cccc2sc(NS(=O)(=O)c3ccccc3)nc12	-3	-3	-6	-6	2	1
Cc1ccc(/C=C2\SC(N3CCCCC3)=NC2=O)cc1	12	3	81*	2	3	1
COc1ccc(-c2noc(N3CCC(C(=O)NCc4ccccc4Cl)CC3)n2)cc1	1	4	15	-2	3	1
O=[N+]([O-])c1ccc2nc(NN=Cc3ccc(O)cc3)sc2c1	55*	x	37	x	78*	-5
CN(C)c1ccc(N=Nc2ccc(C(=O)O)cc2)cc1	27	-5	9	18	27	-4
Cc1cccc(/C=N/NC(=O)c2cc(-c3cccnc3)nc3ccccc23)c1	14	-3	-2	9	-1	-6
C[C@@H]1CN([C@H](C)CO)C(=O)c2cc(Br)cnc2O[C@@H]1CN(C)C(=O)c1cccc(F)c1	-4	x	-11	x	x	-1
CCC(=O)c1ccc(OCC(=O)N2CCN(S(=O)(=O)c3ccc(Cl)s3)CC2)cc1	-8	-2	42	-13	10	-2
COc1ccc([C@H]2CC(=O)C=C(c3ccc(Cl)cc3C)C2)cc1	-10	-2	25	1	12	0
Cc1sc2ncn(CC(=O)N3CCN(c4ccc(F)cc4)CC3)c(=O)c2c1S(=O)(=O)N1CCOCC1	-7	-1	-6	19	7	-2
O=C(OCC(=O)c1ccc[nH]1)c1cncc(Br)c1	0	-2	-1	15	0	15*
O=C(N/N=C/c1cccc([N+](=O)[O-])c1O)c1cccs1	24	-6	14	15	64*	-9
CN(C=O)c1cc([N+](=O)[O-])ccc1OCc1ccccc1	1	x	-1	x	13	-4
O=C1c2cccc3c([N+](=O)[O-])ccc(c23)C(=O)N1c1nccs1	43*	0	15	27	73*	0
O=C(N/N=C\c1cc(Cl)ccc1O)c1ccc(S(=O)(=O)N2CCCCC2)cc1	-5	1	49*	-13	16	0
SMILES	CXCR6 block	APJ agonist	EBI2 antag	APJ antagonist	CCR6 antag	HTR2A ag
CCOc1ccc(C(=O)NC(C(=O)NCC(c2cccs2)N(C)C)C(C)C)cc1 (stereo not drawn)	0	-5	-15	-6	6	4
C=CCSc1nc2ccccc2n1C(=O)/C=C/c1cc(OC)c(OC)c(OC)c1	25	-2	56*	12	39	-2
Clc1ccc(N=c2ssnc2Cl)nc1	-2	0	85*	12	17	0
COc1ccc(C(=O)N2CCN(c3ccc(NC(=O)c4ccco4)cc3)CC2)cc1	6	-2	3	-11	8	4
O=c1oc2ccccc2c(Cl)c1CN1CCCCC1	96*	-8	-2	87*	92*	3
CCC[C@@H]1C[C@@H](C(=O)NC(C(C)Cl)[C@H]2O[C@H](SC)[C@H](O)[C@@H](O)[C@H]2O)N(C)C1 (stereo partly drawn)	-7	-5	-6	7	2	40*
Cc1cc(N2CCOCC2)ccc1/C=C\[N+](=O)[O-]	32	6	17	24	56*	-4
CCCCN(C(=O)COc1ccc(F)cc1)c1c(N)n(CC(C)C)c(=O)[nH]c1=O	1	x	-4	x	x	5
CNC(=S)N1N=C(c2ccc(C)cc2)CC1c1ccc(OC)cc1 (stereo not drawn)	14	-3	87*	4	9	-4
Cc1ccccc1OCC(=O)N/N=C/c1cc2ccccc2nc1Cl	-17	5	30	-9	10	6
CC(OC(=O)CNC(=O)c1cccs1)C(=O)Nc1ccc(S(N)(=O)=O)cc1 (stereo not drawn)	-2	-1	-13	10	3	-1
Cc1[nH]c2ccccc2c1C(C#N)(C#N)C1C(=O)c2ccccc2C1=O	43*	-4	-24	12	45	-5
Cc1cccc(N2CCN(C(=O)Cn3sc4nc(C)cc(C)c4c3=O)CC2C)c1 (stereo not drawn)	8	8	7	6	72*	6
COc1ccc(/C=c2\sc3nc(=O)c(C)nn3c2=O)c(OC)c1	1	-3	-6	4	83*	1
N#CC1=C(SCC(=O)Nc2cccc3cccnc23)NC(=O)C(C#N)C12CCCCC2 (stereo not drawn)	-16	-1	-6	-17	-6	16*
CCCCCC(=O)N1C[C@@H](n2cc(COC(=O)c3ccccc3)nn2)[C@H](O)C[C@@H]1c1ccc(Cl)cc1	8	x	18	x	x	-3
CCN(CC(=O)Nc1c(F)cccc1F)C(=O)c1ccc(C#N)cc1	6	-1	5	6	-1	1
Cc1ccccc1C(=O)NC(=S)Nc1ccc(S(=O)(=O)N2CCOCC2)cc1	32	-4	3	10	35	0
COc1ccc(N2CCN(C(=O)CN(Cc3ccc(Cl)cc3)S(C)(=O)=O)CC2)cc1	71*	-2	6	-3	-2	-2
CCS(=O)(=O)c1ccc(OC)c(N=Nc2ccc(O)c3ncccc23)c1	4	-8	-3	22	10	-1
